SKN-1 inh: inhibitors of C. elegans SKN-1; C. elegans VP596 Pgst-4::GFP/RFP ratio, acrylamide-induced, 24 h; inhibition, % at 21.8 µM; 360,000 compounds, 0.49% hits;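 active = interference check ratio from 0.5 to 1.5 plus GFP to RFP signal ratio inhibition reaching or exceeding a fixed threshold, cut at about 30% in these data, passing the limit was not always enough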
TLR9-MyD88 inh: TLR9-MyD88 interaction inhibition; Q9NR96+Q99836; CHO BLA complementation TLR9-MyD88, CCF4 FRET ratio; inhibition, % at 4.98 µM; 340,000 compounds, 0.21% hits; AID 504734;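 active = inhibition above the mean over all tested compounds plus 3 SD, cut at about 21% in these data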
MT1-MMP act inh: MT1-MMP (human) activation inhibition | P50281 | HT1080 RFP-PRO-GFP cells, GFP/RFP ratio fluorescence, overnight; percent of plate control window, DMSO zero | GFP/RFP ratio change, % at 20 µM | 360,000 compounds, 0.061% hits;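 active = GFP/RFP ratio change of at least 30% with cell ATP level not reduced by more than half and red fluorescence within 50% of control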
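Test system: HT1080 RFP-PRO-GFP cells; Benchmarks: DMSO and RFP-L50D-GFP cell wells; Timing: cells overnight before dosing, compound overnight, 37 °C, 5% CO2; Compound: one 20 µM compound dose with 1% DMSO; Read-out: GFP/RFP fluorescence ratio.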
NOD2-RIPK2 inh: inhibitors of human NOD2-RIPK2 interaction; O43353; CHO BLA complementation NOD2-RIPK2, CCF4 ratio; inhibition, % at 4.98 µM; 360,000 compounds, 0.38% hits; AID 624267; in the data active = inhibition above about 21%
TLR4-MyD88 BLA: blocks binding of human TLR4 to MyD88 | O00206+Q99836 | HeLa CL3-4 TLR4/MyD88 BLA complementation, FRET ratio | inhibition, % at 8.4 µM | 200,000 compounds, 0.18% hits | AID 861; in the data active = inhibition above about 25%
Large screens that a line does not name were inactive; ! = a repeat was not active. This is a sample that favours compounds with a hit; in the whole collection about 0.99% have one here.

COc1ccc(-c2noc(-c3ccoc3C)n2)cc1	none
O=C(O)CC(CN1C(=O)c2ccccc2C1=O)c1ccccc1 (stereo not drawn)	none (no result: TLR4-MyD88 BLA)
Cc1ccc2nc(-c3ccc(N)cc3)sc2c1	SKN-1 inh 42 (no result: TLR9-MyD88 inh, TLR4-MyD88 BLA)
Clc1ccc(-c2nc(CSc3ccccn3)cs2)cc1	SKN-1 inh 58 (no result: TLR4-MyD88 BLA)
CN(Cc1c(F)cccc1Cl)C(=O)c1ccc(NC(=O)CC2SC(N3CCCC3)=NC2=O)cc1 (stereo not drawn)	none (no result: TLR4-MyD88 BLA)
COC(=O)c1ccccc1NC(=O)c1sc(Cl)nc1C	none (no result: TLR4-MyD88 BLA)
O=[N+]([O-])c1ccc(NCc2ccc(Cl)cc2)nc1	SKN-1 inh 43 (no result: TLR4-MyD88 BLA)
CN(C)c1ccc(C=c2c3cc([N+](=O)[O-])ccc3n3c2cc(-c2ccccc2)[n+]3C)cc1	none (no result: TLR4-MyD88 BLA)
COc1ccc(C(CNC(=O)COc2ccc(Cl)cc2C)N2CCCCC2)cc1 (stereo not drawn)	none (no result: TLR4-MyD88 BLA)
FC(F)(F)c1ccc(-c2csc(-c3ccno3)n2)cc1	SKN-1 inh 44 (no result: TLR4-MyD88 BLA)
CN1CCc2c(sc3c2C(=O)NC(c2ccccc2)N3)C1 (stereo not drawn)	SKN-1 inh 47
O=[N+]([O-])c1ccc(Nc2ccc(Cl)cc2)nc1	SKN-1 inh 39 (no result: TLR9-MyD88 inh)
CC(=O)Oc1ccc(C(=O)Nc2ccccc2C(=O)Nc2ccc(C(=O)O)cc2)cc1	none (no result: TLR4-MyD88 BLA)
Cc1ccc2oc(C(=O)N3CCC(O)(c4ccccc4)CC3)c(C)c2c1	none (no result: TLR4-MyD88 BLA)
Clc1ccc(-c2ccnc(-n3cccc3)n2)s1	SKN-1 inh 43
O=C(O)c1ccc(Nc2ccc([N+](=O)[O-])c3nonc23)cc1	SKN-1 inh 44 (no result: TLR4-MyD88 BLA)
CCc1ccc(Nc2oc(C)cc(=O)c2C(C)=O)cc1	SKN-1 inh 69
CCOc1cc(CNCCSc2nnnn2C)cc(Br)c1OCc1ccccc1F	SKN-1 inh 39
Brc1ccc(-c2csc(-c3ccncc3)n2)cc1	SKN-1 inh 40
CC(=O)Oc1ccc(-n2c(=O)c3ccccc3c3ccccc3c2=O)cc1	none
O=C(Nc1ccc(F)cc1)c1ccc(Br)c(S(=O)(=O)N2CCOCC2)c1	none (no result: TLR4-MyD88 BLA)
O=C(/C=C\Nc1ccccn1)c1ccccc1	SKN-1 inh 61
COc1cccc(CC(=O)Nc2ccc(S(=O)(=O)N3CCCCC3)cc2)c1	none (no result: TLR4-MyD88 BLA)
COC(=O)c1cn[nH]c1NC(=S)Nc1ccccc1C	none
CCCCS(=O)(=O)/C=C\C1C2C=CC(C2)C1S(=O)(=O)CCCC (stereo not drawn)	none
NC(=O)CC(NC(=O)Cc1cccc2ccccc12)c1ccc(N2CCC(N3CCCCC3)CC2)c([N+](=O)[O-])c1 (stereo not drawn)	SKN-1 inh 46 (no result: TLR4-MyD88 BLA)
COc1ccc2c(c1OC)C(=O)OC2Nc1nc(-c2ccc(-c3ccccc3)cc2)cs1 (stereo not drawn)	SKN-1 inh 65
C=CCn1c(SCC(=O)OCC)nc(C(F)(F)F)cc1=O	none
O=C(Nc1nccs1)c1ccc(-c2ccc(Cl)cc2)o1	SKN-1 inh 41
N/C(=N\OC(=O)COc1ccc2ccccc2c1)c1cccnc1	SKN-1 inh 42
O=C(Nc1nccs1)c1ccc(-c2ccc([N+](=O)[O-])cc2)o1	none
CCOC(=O)C(CC)n1cnc2c(nnn2-c2ccc(F)cc2)c1=O (stereo not drawn)	none (no result: TLR4-MyD88 BLA)
Brc1ccc(CSc2nccn2-c2ccccc2)cc1	NOD2-RIPK2 inh 22
COc1ccc(Cl)cc1S(=O)(=O)NC(C)C(=O)NCCN1CCOCC1 (stereo not drawn)	none (no result: TLR4-MyD88 BLA)
COc1cc(CNCCSc2nnnn2C)cc(Br)c1OCc1ccc(F)cc1	none
COc1ccc(CNC(=O)C2CCN(S(=O)(=O)c3cccc4nonc34)CC2)cc1	none (no result: TLR4-MyD88 BLA)
COc1ccccc1N1CCN(CCC(=O)Nc2ccc3c(c2)OCO3)CC1	SKN-1 inh 48
OC(CN1CCN(C(c2ccccc2)c2ccccc2)CC1)c1ccc(Br)cc1 (stereo not drawn)	none (no result: TLR4-MyD88 BLA)
Cc1cccc(NC(=O)c2cccc(S(=O)(=O)N(C)c3ccccc3)c2)n1	none (no result: TLR4-MyD88 BLA)
COC(=O)c1ccc2c(c1)C(C)(C)C(/C=C/c1ccccc1O)=[N+]2C	none
CN1/C(=C\C=N\O)C(C)(C)c2ccccc21	none
O=C(Nc1nccs1)c1ccc(-c2ccc(F)cc2)o1	SKN-1 inh 52
Cc1ccc(C(C)(C)C)cc1S(=O)(=O)Nc1cccc(C(=O)N2CCN(c3ccccn3)CC2)c1	none (no result: TLR4-MyD88 BLA)
CCOc1cc(CNCCSc2nnnn2C)cc(Br)c1OCc1ccc(F)cc1	SKN-1 inh 68
O=C(O)CC/C(=N/NC(=O)CNC(=O)c1ccc2c(c1)OCCO2)c1ccccc1	none (no result: TLR4-MyD88 BLA)
COc1ccc(N=C2S/C(=C\c3ccc(N4CCOCC4)o3)C(=O)N2CCc2c[nH]c3ccccc23)cc1	NOD2-RIPK2 inh 33
O=C(c1ccco1)N1CCN(C/C=C/c2ccccc2)CC1	SKN-1 inh 35
COc1ccc(Cc2c(-c3ccco3)nc3c(C)cc(Br)cn23)c(C)c1	SKN-1 inh 48 (no result: TLR9-MyD88 inh, TLR4-MyD88 BLA)
COc1ccc(Cl)cc1C(=O)Nn1cnnc1	none (no result: TLR4-MyD88 BLA)
COc1ccccc1C(=O)N(C)c1nnc(-c2ccccc2)s1	none (no result: TLR4-MyD88 BLA)
CCc1ccc(NC(=O)c2[nH]c(C)c(C(C)=O)c2C)cc1	none (no result: TLR4-MyD88 BLA)
O=C(COC(=O)c1ccc(Br)o1)Nc1ccc(S(=O)(=O)N2CCCC2)cc1	SKN-1 inh 40
Cc1nn(-c2ccccc2)c(Cl)c1/C=C/C(=O)c1ccccc1	SKN-1 inh 31
CCCNC(=O)C1(C)CCCN(C(=O)COc2ccc(C(C)(C)C)cc2)C1 (stereo not drawn)	none (no result: TLR9-MyD88 inh, TLR4-MyD88 BLA)
Cc1sc(NC(=O)C2=COCCO2)nc1-c1ccc(Cl)cc1	SKN-1 inh 39 (no result: TLR4-MyD88 BLA)
OC(CN1CCN(C(c2ccccc2)c2ccccc2)CC1)c1ccccc1 (stereo not drawn)	SKN-1 inh 40 (no result: TLR4-MyD88 BLA)
Cc1cc(OCC(O)CN2CCN(C)CC2)ccc1C(C)C (stereo not drawn)	SKN-1 inh 36!
COc1cccc(-c2noc(-c3ccoc3C)n2)c1	SKN-1 inh 56
COCCN(Cc1cc2cc(C)ccc2[nH]c1=O)S(=O)(=O)c1ccc(Cl)cc1	none (no result: TLR4-MyD88 BLA)
Cc1ccc(C(=O)Nc2nc3n(n2)C(c2ccccc2)CC(=O)N3)cc1 (stereo not drawn)	none (no result: TLR9-MyD88 inh, TLR4-MyD88 BLA)
CCN1C(=S)SC(=O)C1=C1C=C(C)OC(C)=C1	SKN-1 inh 44
Cc1cc(C)c(S(=O)(=O)NCc2ccc3c(c2)cc(C)n3C)c(C)c1	none
Cc1ccc(-c2csc(-c3ccncc3)n2)cc1	SKN-1 inh 41
CCCCCCN1C=C/C(=C\C=C(C#N)C#N)c2ccccc21	none
CCc1cc2c(NCC(=O)O)ncnc2s1	none

Compound activity deposited in PubChem by several laboratories.
